Source: PubChem BioAssay
HNF4A DNA FP – change in binding of human HNF4A to DNA, primary screen, biochemical, fluorescence polarization, FITC-DNA; 1 h; activity change, % at 10 µM; 360,000 compounds, 0.3% hits; AID 1224865, 2016; in the data active = activity change above about 30%, passing the limit was not always enough
Rpn11 block – Rpn11 (PSMD14) deubiquitinase inhibitors, primary screen, biochemical, fluorescence polarization, uHTS; inhibition, % at 20 µM; human 26S proteasome, Ub4-pepOG fluorescence polarization; 20S core pre-blocked with epoxomicin; AID 588493, 2011; 360,000 compounds, 0.59% hits; 26S proteasome non-ATPase regulatory subunit 14 (Homo sapiens), O00487;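 active = inhibition at 20 µM, scaled to each plate's controls, above about 33%, limit read from the data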
Target sequence (O00487 whole entry, looked up): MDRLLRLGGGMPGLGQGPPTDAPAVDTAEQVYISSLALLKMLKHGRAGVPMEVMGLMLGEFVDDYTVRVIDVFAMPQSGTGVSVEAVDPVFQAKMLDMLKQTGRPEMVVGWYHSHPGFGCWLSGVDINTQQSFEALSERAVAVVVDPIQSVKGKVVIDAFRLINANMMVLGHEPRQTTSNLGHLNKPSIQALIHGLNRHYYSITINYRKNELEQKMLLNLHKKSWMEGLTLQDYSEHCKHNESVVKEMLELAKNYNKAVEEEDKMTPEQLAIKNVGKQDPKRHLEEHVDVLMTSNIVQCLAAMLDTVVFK
CSN deneddyl inh – inhibitors of CSN-mediated cullin deneddylation, primary screen, biochemical, fluorescence polarization, uHTS; COP9 signalosome complex subunit 5 (Homo sapiens), Q92905; Purified CSN, SCF-Nedd8-OG deneddylation; inhibition, % at 12.5 µM; 360,000 compounds, 0.38% hits; AID 651999, 2013;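 active = pattern-corrected inhibition above about 35%, with an unprinted fluorescence ratio check between 0.5 and 1.5, limit read from the data, passing the limit was not always enough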;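 note: 0% = enzyme with substrate and 100% = substrate without enzyme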
Target sequence (Q92905 whole entry, looked up, one chain of several): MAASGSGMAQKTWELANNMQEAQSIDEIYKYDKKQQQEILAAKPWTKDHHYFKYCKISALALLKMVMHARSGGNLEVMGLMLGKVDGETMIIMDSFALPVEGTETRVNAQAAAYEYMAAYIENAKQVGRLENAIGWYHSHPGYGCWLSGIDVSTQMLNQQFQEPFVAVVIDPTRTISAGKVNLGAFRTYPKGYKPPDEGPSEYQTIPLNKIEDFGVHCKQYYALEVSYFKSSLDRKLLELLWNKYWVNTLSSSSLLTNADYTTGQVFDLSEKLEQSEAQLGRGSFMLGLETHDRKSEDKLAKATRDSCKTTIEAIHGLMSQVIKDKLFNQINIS
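Detection – fluorescence polarization · System – HEK293T-derived human Csn5 enzyme · Controls – substrate-only high control, full reaction low control · Timing – 90 min, room temperature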
IDE cell activ – human IDE activators in live cells, primary screen, fluorescence polarization, HEK cells, FAbeta-B substrate. 340,000 compounds, 0.073% hits. activation, % at 5.96 µM. Insulin-degrading enzyme (Homo sapiens), P14735. FAbeta-B cleavage; 0% vehicle, 100% cell-free pure enzyme wells;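 active = activation above the mean of all tested compounds plus 3 SD, set per screening campaign, cut at about 17% in these data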
IDE cell inh – human IDE inhibitors in live cells, primary screen, fluorescence polarization, HEK cells, FAbetaB substrate; 320,000 compounds, 0.41% hits; Insulin-degrading enzyme (Homo sapiens), P14735; AID 434962, 2010; inhibition, % at 5.59 µM; FAbetaB cleavage;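 active = percent inhibition above the average of all tested compounds plus 3 SD, set per screening campaign, cut at about 16% in these data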;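 note: IDE supplied by intact live HEK cells; FP after avidin binding of uncleaved biotin substrate so inhibition keeps polarization high; 0% = DMSO wells and 100% = 60 µM reference IDE inhibitor Ii1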
TPT1 inh – Candida albicans TPT1 enzyme inhibitors, primary screen, biochemical, fluorescence polarization; tRNA 2'-phosphotransferase TPT1 (Candida albicans SC5314); recombinant caTPT1, FP RNA substrate dephosphorylation; inhibition, % at 5 µM; 300,000 compounds, 0.81% hits; AID 1962, 2009;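 active = inhibition above the mean of all tested compounds plus 3 SD, set per screening campaign, cut at about 24% in these data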;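 note: plate controls were DMSO alone for no effect and ferristatin control at 100 nM for full effect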
caTPT1 confirm – Candida albicans TPT1 inhibitors, confirmation, biochemical, fluorescence polarization, triplicate. AID 2149, 2009. shares compounds with TPT1 inh. recombinant caTPT1, RNase T1 coupled. inhibition, % at 5 µM. 2,400 compounds, 74% hits;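 active = inhibition above the primary screen limit, the mean inhibition of all tested compounds plus 3 SD, cut at about 25% in these data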
RNase T1 counter – RNase T1 inhibitors, counter-screen for TPT1 inhibitor project, biochemical, fluorescence polarization; RNase T1 cleavage, 1536-well; inhibition, % at 5 µM; shares compounds with TPT1 inh; 2,400 compounds, 83% hits;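 active = inhibition above the solvent-only control well mean plus 3 SD, limit set per screening run, cut at about 23% in these data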;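 note: plate controls were DMSO wells with enzyme for no effect and wells without RNase T1 for full effect; inhibitors block cleavage so intact labeled substrate keeps polarization high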
IDE inh confirm – human IDE inhibitors in live cells, confirmation, fluorescence polarization, HEK cells, FAbetaB substrate; shares compounds with IDE cell inh; FAbetaB cleavage; inhibition, % at 5.59 µM; 1,200 compounds, 51% hits; AID 435028, 2010;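 active = mean inhibition across triplicate wells above the cutoff set by the earlier primary insulin-degrading enzyme screen, cut at about 16% in these data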;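 note: 0% = DMSO wells and 100% = 60 µM reference IDE inhibitor Ii1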
HEK cytotox – cytotoxicity in HEK cells, cytotoxicity control for IDE inhibitor project, cell-based, luminescence. HEK293 cytotoxicity, ATP luminescence. 1,200 compounds, 28% hits. inhibition, % at 5.59 µM. AID 449730, 2010. shares compounds with IDE cell inh; in the data active = inhibition above about 22%;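 note: 0% = vehicle wells and 100% = reference cytotoxic drug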
Rpn11 inh conf – Rpn11 (PSMD14) deubiquitinase inhibitors, confirmation, biochemical, fluorescence polarization, single concentration; 1,900 compounds, 29% hits; inhibition, % at 20 µM; purified human 26S proteasome, Ub4-pepOG fluorescence polarization; proteasome pretreated with epoxomicin; shares compounds with Rpn11 block
MMP-2 counter – MMP-2 enzyme inhibition, confirmation, counter-screen for RPN11 inhibitor project, biochemical, fluorescence, single concentration. shares compounds with Rpn11 block. recombinant MMP-2, FRET peptide cleavage fluorescence. inhibition, % at 20 µM. 1,900 compounds, 4% hits;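 note: human MMP-2 activated beforehand with APMA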
Thrombin inh – bovine thrombin protease inhibition, confirmation, counter-screen for Rpn11 inhibitor project, biochemical, fluorescence polarization, single concentration | 1,900 compounds, 13% hits | bovine thrombin cleavage of Ub4-pepOG | inhibition, % at 20 µM | shares compounds with Rpn11 block;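 active = mean inhibition at least 40% at 20 µM, or signal 3 deviations below plate average, so some actives read negative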;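 note: plate controls were thrombin with DMSO for no effect and buffer wells lacking thrombin for full effect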
* = called active by the depositor; x = not tested or not shown; ! = not active in a repeat. Only some compounds are listed: those with a hit (about 1.7% of all), similar ones and a draw of the others. Cut-off read from the data, not from the text of the source, unless noted: active = inhibition above about 40%; inactive = the rest.

SMILES	HNF4A DNA FP	Rpn11 block	CSN deneddyl inh	IDE cell activ	IDE cell inh	TPT1 inh	caTPT1 confirm	RNase T1 counter	IDE inh confirm	HEK cytotox	Rpn11 inh conf	MMP-2 counter	Thrombin inh
O=c1c2ccccc2nc(/C=C/c2ccccc2)n1-c1ccc(O)cc1	4	-7	3	3	7	-5	x	x	x	x	x	x	x
COc1ccc(N=Cc2c(O)n(CC3CCCO3)c(=O)[nH]c2=O)cc1 (stereo not drawn)	-2	37	0	-1	0	1	x	x	x	x	x	x	x
O=c1[nH]c(=S)[nH]c(O)c1N=Nc1ccc2c(c1)OCCO2	48*	77*	34	-5	2	25*	35*	48*	x	x	29	-6	45*
COc1ccc2nc(/N=C/c3c(O)n(-c4cccc(Cl)c4)c(=O)[nH]c3=O)sc2c1	1	48*	23	-3	5	55*	14	17	x	x	2	-22	-13
COc1ccc2c3c1OC1C(=O)CC[C@@]4(O)[C@@H](C2)N(C)CC[C@]314 (stereo partly drawn)	x	2	2	-1	2	x	x	x	x	x	x	x	x
CC1=NCCc2c1[nH]c1ccccc21	37	62*	18	2	6	25*	17	22*	x	x	-4	-29	-6
O=c1c2ccccc2nc(/C=C/c2ccc(O)c(O)c2)n1-c1ccccc1	16	x	22	-128	170*	46*	49*	57*	102*	21	x	x	x
O=c1[nH]c(=S)n(Cc2ccc(F)cc2)c(O)c1C=NCCCn1ccnc1	4	1	-2	9	-4	3	x	x	x	x	x	x	x
CCOc1ccc(N=Cc2c(O)n(CCc3ccc(OC)c(OC)c3)c(=O)[nH]c2=O)cc1	11	19	29	11	-1	3	x	x	x	x	x	x	x
O=C1NC(=O)N(c2cccc(Br)c2)C(=O)/C1=C/c1ccsc1	1	29	13	1	22*	91*	70*	72*	6	5	x	x	x
COc1cc(/C=C/c2nc3ccccc3c(=O)n2-c2cccc(O)c2)ccc1O	17	93*	9	-114	65*	34*	50*	54*	153*	19	19	26	19
COc1ccc(-n2c(O)c(/C=C3\C=Nc4ccc(Br)cc43)c(=O)[nH]c2=O)cc1	0	65*	16	-7	7	33*	26*	32*	x	x	-19	-37	-65
CN1/C(=C\C=C2C(=O)NC(=S)NC2=O)C(C)(C)c2ccccc21	60	7	-105	-204	x	x	x	x	x	x	x	x	x
Cn1cccc1/C=C1/C(=O)NC(=O)N(Cc2ccccc2)C1=O	4	9	3	-1	12	14	x	x	x	x	x	x	x
O=c1[nH]c(=O)n(Cc2ccccc2)c(O)c1C=NCCN1CCNCC1	1	5	3	-9	3	2	x	x	x	x	x	x	x
Cc1ccc(-n2c(=O)[nH]c3ccccc3c2=O)cc1[N+](=O)[O-]	-1	7	-1	x	x	x	x	x	x	x	x	x	x
CCCCn1nnnc1C(c1cccs1)N1CCC2(CC1)C(=O)NCN2c1ccccc1 (stereo not drawn)	3	-2	3	x	x	x	x	x	x	x	x	x	x
CC1(C)OC(c2ccccc2)=C/C(=C/C=C2C(=O)NC(=S)NC2=O)O1	x	x	x	x	21*	129*	77*	76*	142*	14	x	x	x
COc1cc(/C=C/c2nc3ccccc3c(=O)n2-c2ccccc2O)ccc1O	10	x	24	-61	60*	26*	45*	49*	128*	15	x	x	x
C[C@]12CCC3C(CC[C@H]4C[C@H](O)CC[C@]34C)C1C[C@@H](O)[C@H]2O (stereo partly drawn)	3	-6	6	x	x	x	x	x	x	x	x	x	x
O=c1[nH]c(=O)n(CC2CCCO2)c(O)c1/C=C1\C=Nc2ccccc21 (stereo not drawn)	3	48*!	3	-5	4	37*!	16	24*	x	x	19	-15	12
CN1C(=O)/C(=C\c2ccc(Br)s2)C(=O)NC1=S	1	55*	11	-10	3	25*	15	27*	x	x	-2	-1	6
CCOC(=O)[C@@]12C(=O)C(=O)N[C@]1(c1ccccc1)C1OCCCC12 (stereo partly drawn)	1	2	-3	-5	6	-4	x	x	x	x	x	x	x
C=CCn1c(O)c(C(C)=NCCC2=CCCCC2)c(=O)[nH]c1=O	1	2	0	2	1	-2	x	x	x	x	x	x	x
COc1cc(/C=C2/C(=O)NC(=O)N(c3ccc(C)cc3)C2=O)cc(OC)c1OC	1	0	0	-2	-5	7	x	x	x	x	x	x	x
Cc1cccc(-n2c(O)c(/C=C/C=Nc3ccccc3)c(=O)[nH]c2=O)c1	163	x	8	-49	38*	183*	187*	173*	56*	8	x	x	x
Cc1ccccc1N1C(=O)NC(=O)/C(=C/c2ccc(N3CCOCC3)o2)C1=O	108*	x	132	-11	27*	123*	136*	138*	19*	3	x	x	x
